Source: PubChem BioAssay
An excerpt weighted towards active compounds, which were near 2.1% of everything screened.
FAS-TE inh: FAS thioesterase domain inhibitors, primary screen, biochemical, fluorescence intensity, uHTS; Fatty acid synthase (Homo sapiens), P49327; recombinant FAS-TE, OMFH fluorogenic substrate, fluorescence endpoint; inhibition, % at 15 µM; 360,000 tested, 0.67% active;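 active = compounds whose normalised, plate-corrected inhibition of enzyme fluorescence in the single-dose primary screen is 50% or more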;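 note: 0% = DMSO with enzyme and 100% = substrate without enzyme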
Runt-CBFb FRET: inhibitors of RUNX1 Runt–CBFb binding, primary screen, biochemical, FRET, Cerulean-Runt, Venus-CBFb, uHTS; Runt-related transcription factor 1 (Homo sapiens) + Core-binding factor subunit beta …; Cerulean-Runt/Venus-CBFb FRET ratio 530/480, 1 h; inhibition, % at 20 µM; 220,000 tested, 0.46% active; AID 1496, 2009;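 active = inhibition over about 50% at 20 µM in the single-dose screen, limit read from the data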;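 note: 0% = DMSO wells and 100% = excess unlabeled CBFb competitor control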
Target sequence (Q01196 whole entry, looked up): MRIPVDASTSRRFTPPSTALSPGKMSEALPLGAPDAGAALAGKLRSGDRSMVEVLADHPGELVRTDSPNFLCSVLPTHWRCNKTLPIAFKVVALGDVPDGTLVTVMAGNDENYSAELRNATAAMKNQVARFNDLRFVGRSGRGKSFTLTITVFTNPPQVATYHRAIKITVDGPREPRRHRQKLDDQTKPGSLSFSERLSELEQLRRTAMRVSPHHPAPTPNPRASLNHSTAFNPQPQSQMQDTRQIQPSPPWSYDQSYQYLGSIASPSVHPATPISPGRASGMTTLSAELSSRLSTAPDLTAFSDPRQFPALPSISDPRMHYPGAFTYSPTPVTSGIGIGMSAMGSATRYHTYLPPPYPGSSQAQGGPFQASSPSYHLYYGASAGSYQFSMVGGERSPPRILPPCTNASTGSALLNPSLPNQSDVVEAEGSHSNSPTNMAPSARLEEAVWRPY
Target sequence (Q13951 whole entry, looked up): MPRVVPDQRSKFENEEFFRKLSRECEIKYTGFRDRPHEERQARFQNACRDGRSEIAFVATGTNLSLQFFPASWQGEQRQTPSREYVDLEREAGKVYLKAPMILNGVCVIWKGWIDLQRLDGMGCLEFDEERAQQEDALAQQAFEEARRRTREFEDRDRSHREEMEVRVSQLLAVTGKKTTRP
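test system = Cerulean-tagged RUNX1 Runt domain (FRET donor) fusion protein | reagent = Venus-CBFb binding partner, 100 nM | incubation = protein complex preformed 1 h, compound exposure 1 h, room temperature, dark | detection = FRET fluorescence | read-out basis = loss of energy transfer signal | controls = 5 µM unlabeled CBFb as full-inhibition high control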
m-calpain inh: inhibitors of pig calpain II, primary screen, biochemical, fluorogenic peptide substrate, 1536-well | purified calpain II, 30 min | inhibition, % at 16 µM | 220,000 tested, 0.37% active | AID 1236, 2008;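 active = inhibition above about 50%, limit read from the data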
RanGTP-Impb inh: inhibitors of RanGTP-importin-beta interaction, primary screen, biochemical, FRET, CFP-Ran, YFP-importin-beta, homogeneous; Ran GTPase (GTP-bound) - importin-beta complex; cell-free CFP-Ran/YFP-importin-beta FRET ratio; inhibition, % (no concentration beside the values); 300,000 tested, 1.1% active;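 active = more than half of the replicate wells show a fall in the fluorescence ratio signal beyond about 16%, limit read from the data, passing the limit was not always enough; inconclusive = exactly half of the replicate wells pass the set limit; inactive = fewer than half of replicates pass the limit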;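 note: 0% = DMSO wells and 100% = Ran loaded with GDP instead of GTP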
Runt-SMMHC FRET: inhibitors of RUNX1 Runt–CBFb-SMMHC binding, primary screen, biochemical, FRET, Cerulean-Runt, Venus-CBFb-SMMHC, uHTS. Cerulean-Runt/Venus-CBFb-SMMHC FRET ratio 530/480, 1 h. Runt-related transcription factor 1 (Homo sapiens) + Core-binding factor subunit beta …. inhibition, % at 20 µM. 220,000 tested, 0.74% active;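 active = mean inhibition across duplicate retests at 20 µM reaching about 50%, limit read from the data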;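 note: 0% = DMSO wells and 100% = wells with excess untagged CBFb-SMMHC; inhibitors lower the FRET ratio by blocking Runt binding to CBFb-SMMHC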
* hit, by the source's call; i = inactive; ? = inconclusive; . = no result shown.

SMILES | FAS-TE inh | Runt-CBFb FRET | m-calpain inh | RanGTP-Impb inh | Runt-SMMHC FRET
Cc1ccc(S(=O)(=O)N2CCCN(C(=O)CNC(=O)c3cccc(C)c3)CC2)cc1 | -8.2 | . | . | . | .
CS(=O)(=O)N1CCc2ccc(NC(=O)C3CCCO3)cc2C1 (centres undefined) | -5.4 | . | . | 0.1 | .
Cc1cccn2c(=O)c(/C=C(\C#N)C(=O)NC3CCS(=O)(=O)C3)c(N3CC(C)OC(C)C3)nc12 (centres undefined) | -4.3 | 11.5 | -320.2 | ? | 102.9*
CNC(=O)NC(=O)CSc1cccc(C(F)(F)F)c1 | -4.6 | -0.3 | -4.1 | 0.0 | 0.9
CCOc1ccc2cc(C(=O)NCc3ccccc3)c(=N)oc2c1 | 1.2 | . | . | 4.6 | .
CCC(C)n1c(=N)c(C#N)cc2c(=O)n3ccccc3nc21 (centres undefined) | -10.0 | 92.5* | -97.2 | 177.4* | 95.4*
Oc1ccc(/C=N/Nc2nc(N3CCCC3)nc(N3CCCC3)n2)cc1O | -8.6 | 5.4 | -44.6 | -3.9 | -0.7
NC(N)=Nc1nc(-c2ccccc2)c2ccccc2n1 | -26.1 | 1.0 | -114.0 | 25.8* | 5.4
CCc1ccc(OCC(=O)N/N=C/c2cc([N+](=O)[O-])ccc2N2CCCCCC2)cc1 | 30.1 | -11.5 | -9.7 | -2.6 | -19.3
COc1ccccc1-c1csc(Nc2ccc(Oc3ccccc3)cc2)n1 | 22.9 | . | . | . | .
COC[C@H]1CCCN1[C@@H]1CS(=O)(=O)N[C@H]1COCc1ccccc1 | -4.0 | . | . | . | .
O=C(Nc1cnn(Cc2ccc(F)cc2)c1)c1cc(-c2ccco2)on1 | -0.8 | -3.5 | -82.7 | 5.9 | -0.7
O=C(Cn1ncc2c([nH]c3ccccc32)c1=O)Nc1ccc(CN2CCCCC2)cc1 | -4.5 | . | . | 3.5 | .
Cc1ccc(CNC(=O)C2CCC(CNc3nc(=S)[nH]c4ccccc34)CC2)cc1 (centres undefined) | -0.8 | -3.8 | 18.3 | 27.2* | -2.9
CCc1ccc(OCC(=O)Nc2ccc3c(c2)OCCO3)cc1 | 8.2 | . | . | ? | .
O=C(Nc1ccc(Oc2cccnc2)cc1)c1ccc([N+](=O)[O-])cc1 | 2.1 | -1.7 | 15.2 | -3.7 | -4.3
O=C1OCCN1N1CCOC1=O | 0.0 | . | . | . | .
COc1ccccc1CNC(=O)/C(C#N)=C/c1ccc(OC)c(OC)c1OC | 1.4 | . | . | -0.6 | .
CCN1C(=O)[C@H]2[C@@H](c3ccc(C)cc3)N3C(=O)N(c4ccc(OC)cc4)C(=O)[C@@]3(Cc3ccc(Cl)cc3)[C@H]2C1=O | 19.5 | . | . | 3.4 | .
O=C(NCCCN1CCOCC1)c1ccc2c(=O)n(-c3ccc(F)c(Cl)c3)c(=S)[nH]c2c1 | -1.8 | . | . | -3.0 | .
COc1ccc(/C=C2\CCCc3c2nc2ccccc2c3C(=O)O)cc1OC | . | 11.9 | -240.1 | 37.3* | 81.0*
N#C/C(=C\c1ccncc1)c1nc2c(s1)CCCC2 | -6.7 | 22.3 | -319.5 | ? | 87.1*
Cc1csc2ncnc(N3CCN(C(=O)Nc4ccc(OC(F)(F)F)cc4)CC3)c12 | 29.7 | -1.3 | 56.8* | -0.3 | 1.9
O=C1[C@H]2[C@@H](c3ccc(F)cc3)N3C(=O)N(c4ccc(Br)cc4)C(=O)[C@@]3(Cc3ccc(Cl)cc3)[C@H]2C(=O)N1C1CCCCC1 | 93.5* | . | . | 6.0 | .
Nc1c(C(=O)OCC2CCCO2)c2nc3ccccc3nc2n1C1CCCCC1 (centres undefined) | -11.7 | 23.6 | -331.1 | 0.3 | 67.3*
SMILES | FAS-TE inh | Runt-CBFb FRET | m-calpain inh | RanGTP-Impb inh | Runt-SMMHC FRET
O=C(Nc1cccnc1)c1cccs1 | -5.9 | 4.3 | 64.2* | 1.9 | -3.0
O=C1OCCN1C(=O)[C@H]1[C@H](c2ccc([N+](=O)[O-])cc2)C(c2cccc(Cl)c2)=NN1c1ccccc1 | 89.3* | -1.4 | -30.6 | -0.9 | -0.7
COc1ccc(-c2nn(-c3ccccc3)cc2/C=N/O)cc1OC | -9.3 | . | . | ? | .
COc1ccc(NC(=O)CN2C(=O)N(C)Cc3ccccc32)c(C)c1 | -6.4 | -0.2 | 30.3 | 0.2 | -0.7
Cc1ccccc1C(=O)N=c1c(C#N)cc2c(=O)n3cccc(C)c3nc2n1Cc1ccco1 | . | 124.0* | -238.0 | 110.3* | 57.8*
CC(C)C(=O)OC/C(O)=C(\C#N)c1nc2ccccc2[nH]1 | -8.8 | 4.5 | -120.5 | 15.3* | 14.8
O=c1oc2ccc3ccccc3c2c2c1SC(C(F)(F)F)C2 (centres undefined) | 24.1 | 22.0 | -450.5 | 9.9 | 53.5*
CCN(CC)CCNC(=O)c1cc([N+](=O)[O-])c(N(C)C)cc1OC | -0.6 | 1.2 | 24.1 | -1.7 | 1.5
CC(C)(C)NC(=O)NC(=O)CN1CCN(c2ccc(O)cc2)CC1 | -2.3 | 27.8 | 74.1* | 2.0 | 41.2
O=C(NC(=S)N1CCCCC1c1cccnc1)c1ccc(F)cc1 (centres undefined) | -3.1 | . | . | 18.7* | .
Cc1ccc2c(c1)nnn2C1CCN(S(=O)(=O)c2ccc(C(=O)N3CC(C)CC(C)C3)cc2)CC1 (centres undefined) | 31.3 | -3.1 | 50.9* | 7.7 | -5.3
Cc1ccc(C)c(S(=O)(=O)c2c(N)n(/N=C/c3ccco3)c3nc4ccccc4nc23)c1 | 38.6 | 41.9 | -168.2 | 4.5 | 67.0*
Cc1cccc([C@@H]2[C@@H]3C(=O)N(Cc4ccccc4)C(=O)[C@@H]3[C@]3(CC(C)C)C(=O)N(c4cccc(Br)c4)C(=O)N23)c1 | 88.5* | . | . | 4.1 | .
CC(C)C(=O)N1CCC2(CC1)Oc1ccc(Cl)cc1C(=O)C21CC(c2ccccc2)=NO1 (centres undefined) | 56.6* | -2.9 | -40.7 | 1.2 | -1.5
CCOc1ccc(CCNC(=O)COC(=O)c2oc3ccccc3c2COC)cc1OCC | 4.4 | . | . | . | .
N#C/C(=C\c1cn(CCOc2ccccc2)c2ccccc12)C(=O)NCc1ccco1 | 23.7 | -17.6 | -7.7 | 6.7 | -9.5
CC(=O)c1c(Cl)nc2cccc3c2c1-c1ccccc1C3=O | 13.3 | . | . | -1.4 | .
CN(C)Cc1cc(O)c(CN(C)C)cc1O | -9.5 | 4.3 | 20.9 | 1.4 | 69.3*
CC(Oc1ccc(Br)cc1)C(=O)Nc1cc(S(=O)(=O)N2CCOCC2)ccc1N1CCCC1 (centres undefined) | 16.2 | . | . | 0.1 | .
CCCCN=C(C)c1c(O)c2ccccc2oc1=O | -0.9 | -2.5 | 73.2* | 2.2 | -0.7
O=C1c2cccc(Sc3ccccc3)c2C(=O)c2c(Sc3ccccc3)cccc21 | 30.9 | -4.4 | 50.3* | -0.2 | -7.3
CCOc1ccc(Cl)cc1S(=O)(=O)N1CCN(c2ccc(F)cc2)CC1 | 24.1 | -0.7 | 59.5* | ? | 0.3
CC1(C)C(=O)OC(c2cccn2-c2ccc([N+](=O)[O-])cc2)C2(CCCCC2)C1=O (centres undefined) | -4.5 | 1.4 | 14.3 | -0.1 | 6.2
Nc1oc2ccccc2c1C(=O)Cc1ccccc1O[C@@H]1O[C@H](CO)[C@@H](O)[C@H](O)[C@H]1O | -4.3 | . | . | ? | .
CC1(c2ccc(OC(F)F)cc2)NC(=O)N(CC(=O)NCCC2=CCCCC2)C1=O (centres undefined) | 12.1 | . | . | . | .
